≈ marks a conversion by molar mass, not a printed value.
Tests used:
Assay type in all cases: functional
[1] = test system: Mycobacterium tuberculosis; assay: Antimycobacterial activity against isoniazid and streptomycin-resistant Mycobacterium tuberculosis 4166/04 after 14 days by micromethod; settings: 4166/04, 336 h
Procedure, shortened: (§1)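 MIC by micromethod in Šula semisynthetic medium. Compounds added as DMSO solutions at 1000, 500, 250, 125, 62, 32, 16, 8, 4 and 2 µmol/L. Incubated at 37 °C and read at 14 and 21 days. MIC taken as the lowest concentration that inhibited mycobacterial growth, expressed in µmol/L. INH run as standard. Strains from CNCTC.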

[2] = test system: Mycobacterium tuberculosis; assay: Antimycobacterial activity against multidrug-resistant Mycobacterium tuberculosis 4977/03 after 14 days by micromethod; settings: 4977/03, 336 h; procedure, shortened: as §1
[3] = test system: Mycobacterium tuberculosis; assay: Antimycobacterial activity against multidrug-resistant Mycobacterium tuberculosis 7357/98 after 21 days by micromethod; settings: 7357/98, 504 h; procedure, shortened: as §1
[4] = test system: Mycobacterium tuberculosis; assay: Antimycobacterial activity against multidrug-resistant Mycobacterium tuberculosis 4977/03 after 21 days by micromethod; settings: 4977/03, 504 h; procedure, shortened: as §1
[5] = test system: Mycobacterium tuberculosis; assay: Antimycobacterial activity against multidrug-resistant Mycobacterium tuberculosis 7357/98 after 14 days by micromethod; settings: 7357/98, 336 h; procedure, shortened: as §1
[6] = test system: Mycobacterium tuberculosis; assay: Antimycobacterial activity against multidrug-resistant Mycobacterium tuberculosis 550/04 after 14 days by micromethod; settings: 550/04, 336 h; procedure, shortened: as §1
[7] = test system: Mycobacterium tuberculosis; assay: Antimycobacterial activity against isoniazid and streptomycin-resistant Mycobacterium tuberculosis 4166/04 after 21 days by micromethod; settings: 4166/04, 504 h; procedure, shortened: as §1
[8] = test system: Mycobacterium tuberculosis; assay: Antimycobacterial activity against multidrug-resistant Mycobacterium tuberculosis 550/04 after 21 days by micromethod; settings: 550/04, 504 h; procedure, shortened: as §1

Structure (SMILES) | MIC [1] [µM] | MIC [2] [µM] | MIC [3] [µM] | MIC [4] [µM] | MIC [5] [µM] | MIC [6] [µM] | MIC [7] [µM] | MIC [8] [µM]
NC(=S)c1ccc(CSc2nc3ccccc3o2)cc1 | 8 (≈ 2.4 µg/mL) | 32 (≈ 9.61 µg/mL) | 32 (≈ 9.61 µg/mL) | 32 (≈ 9.61 µg/mL) | 32 (≈ 9.61 µg/mL) | 8 (≈ 2.4 µg/mL) | 16 (≈ 4.81 µg/mL) | 16 (≈ 4.81 µg/mL)
O=[N+]([O-])c1cc(CSc2nc3ccccc3o2)cc([N+](=O)[O-])c1 | 2 (≈ 0.663 µg/mL) | 2 (≈ 0.663 µg/mL) | 4 (≈ 1.33 µg/mL) | 2 (≈ 0.663 µg/mL) | 4 (≈ 1.33 µg/mL) | 2 (≈ 0.663 µg/mL) | 4 (≈ 1.33 µg/mL) | 4 (≈ 1.33 µg/mL)

From ChEMBL document CHEMBL1137696, “Preparation and in vitro evaluation of benzylsulfanyl benzoxazole derivatives as potential antituberculosis agents” (2009)
